Test results from ChEMBL document CHEMBL2040794, “Synthesis and structure-activity analysis of new phosphonium salts with potent activity against African trypanosomes” (J Med Chem, 2012).

Key:
[1] = tested on: Trypanosoma brucei brucei; experiment: Antitrypanosomal activity against wild type Trypanosoma brucei brucei Lister 427 after 3 days by alamar blue assay; type: functional, organism-based
In short: (§1)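 Bloodstream-form T. b. brucei (wild-type s427; TbAT1-KO, made from s427 by TbAT1 deletion; B48, selected from TbAT1-KO in vitro on pentamidine, lacking functional HAPT1). Cells were exposed to compound for 48 h, then resazurin (Alamar blue) was added for a further 24 h. A single fluorescence reading gave EC50.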

[2] = Selectivity index, ratio of EC50 for rat L6 cells to EC50 for Trypanosoma brucei rhodesiense STIB900; type: toxicity, cell-based; details: for selectivity ratio: L6 cells, read-out: Ratio EC50; for Ratio EC50: l6
In short: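 Ratio of EC₅₀ in L6 cells to EC₅₀ against T. b. rhodesiense STIB900, both from Alamar blue assays.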

[3] = Cytotoxicity against human HEK cells after 3 days by alamar blue assay; type: cell-based, HEK293
In short: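 Human embryonic kidney cells tested by resazurin (Alamar blue) assay: 48 h with compound, then 24 h more after dye addition, single reading; EC₅₀ derived.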

[4] = tested on: Trypanosoma brucei brucei; experiment: Resistance factor, ratio of EC50 for diminazene aceturate-resistant TbAT1 gene-deficient Trypanosoma brucei brucei AT1-KO to EC50 for wild type Trypanosoma brucei brucei Lister 427; type: functional
In short: (§2)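 Resistance factor is the EC50 in the resistant line (TbAT1-KO or B48) divided by the EC50 in wild-type s427. […] Resistant and wild-type EC50s were compared by Student t-test.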

[5] = tested on: Trypanosoma brucei brucei; experiment: Antitrypanosomal activity against diminazene aceturate-resistant TbAT1 gene-deficient Trypanosoma brucei brucei AT1-KO after 3 days by alamar blue assay; type: functional, organism-based; in short: as §1
[6] = tested on: Trypanosoma brucei rhodesiense; experiment: Antitrypanosomal activity against Trypanosoma brucei rhodesiense STIB900 infected in rat L6 cells after 72 hrs by alamar blue assay; type: functional, organism-based
[7] = tested on: Trypanosoma brucei brucei; experiment: Antitrypanosomal activity against diminazene-, pentamidine-, and melaminophenyl arsenical-resistant HAPT1-deficient Trypanosoma brucei brucei B48 after 3 days by alamar blue assay; type: functional, organism-based; in short: as §1
[8] = Selectivity index, ratio of EC50 for human HEK cells to EC50 for wild type Trypanosoma brucei brucei Lister 427; type: toxicity, cell-based, HEK293; details: for selectivity ratio: HEK cells, read-out: Ratio EC50; for Ratio EC50: hek293
In short: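 Ratio of EC₅₀ in HEK cells to EC₅₀ in wild-type T. b. brucei s427, both from resazurin assays.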

[9] = tested on: Trypanosoma brucei brucei; experiment: Resistance factor, ratio of EC50 for diminazene-, pentamidine-, and melaminophenyl arsenical-resistant HAPT1-deficient Trypanosoma brucei brucei B48 to EC50 for wild type Trypanosoma brucei brucei Lister 427; type: functional; in short: as §2
L6 = experiment: Cytotoxicity against rat L6 cells after 72 hrs by alamar blue assay; type: cell-based
[10] = Trypanosoma brucei, Lister 427, 72 h
[11] = Trypanosoma brucei, AT1-KO, 72 h
[12] = Trypanosoma brucei, STIB900, 72 h

Compound | EC50 [1, 10] [nM] | selectivity ratio [2] | EC50 ([3]; Homo sapiens, HEK293, 72 h) [nM] | Ratio EC50 [4] | EC50 [5, 11] [nM] | EC50 [6, 12] [nM] | EC50 ([7]; Trypanosoma brucei, B48, 72 h) [nM] | selectivity ratio [8] | Ratio EC50 [9] | EC50 (L6; Rattus norvegicus, L6, 72 h) [nM] | Ratio EC50 [2] | EC50 ([3]; hek293) [nM] | EC50 [5] [nM] | EC50 [6] [nM] | Ratio EC50 [8] | EC50 (L6; l6) [nM] | EC50 [1] [nM] | EC50 [7] [nM]
COc1ccccc1[P+](Cc1ccc(Cc2ccc(C[P+](c3ccccc3OC)(c3ccccc3OC)c3ccccc3OC)cc2)cc1)(c1ccccc1OC)c1ccccc1OC.[Br-].[Br-] | 80 | 5 | 204000 | 0.9 | 74 | 209 | 66 | 2560 | 0.8 | 1080 | – | – | – | – | – | – | – | –
O=C(c1ccc(C[P+](c2ccc(Cl)cc2)(c2ccc(Cl)cc2)c2ccc(Cl)cc2)cc1)c1ccc(C[P+](c2ccc(Cl)cc2)(c2ccc(Cl)cc2)c2ccc(Cl)cc2)cc1.[Br-].[Br-] | 940 | 18 | 63000 | 1.5 | 1370 | 410 | 950 | 67 | 1 | 7200 | – | – | – | – | – | – | – | –
Cc1ccc([P+](Cc2ccc(Oc3ccccc3)cc2)(c2ccc(C)cc2)c2ccc(C)cc2)cc1.[Br-] | 15 | 131 | 17600 | 0.8 | 13 | 2 | 10 | 1140 | 0.7 | 263 | – | – | – | – | – | – | – | –
Cc1ccc([P+](Cc2ccc(Cc3ccc(C[P+](c4ccc(C)cc4)(c4ccc(C)cc4)c4ccc(C)cc4)cc3)cc2)(c2ccc(C)cc2)c2ccc(C)cc2)cc1.[Br-].[Br-] | 80 | 24 | 233000 | 1 | 80 | 99 | 74 | 2900 | 0.9 | 2330 | – | – | – | – | – | – | – | –
Cc1ccc([P+](Cc2ccc(C(=O)c3ccc(C[P+](c4ccc(C)cc4)(c4ccc(C)cc4)c4ccc(C)cc4)cc3)cc2)(c2ccc(C)cc2)c2ccc(C)cc2)cc1.[Br-].[Br-] | 110 | – | – | 1.6 | – | – | 90 | – | 0.8 | – | 49 | 141000 | 18 | 220 | 1266 | 10800 | – | –
Cc1cccc([P+](Cc2ccc(C(=O)c3ccccc3)cc2)(c2cccc(C)c2)c2cccc(C)c2)c1.[Br-] | 170 | 9.5 | 48200 | 0.8 | 150 | 274 | 110 | 281 | 0.7 | 2610 | – | – | – | – | – | – | – | –
O=C(c1ccc(C[P+](c2cccc3ccccc23)(c2cccc3ccccc23)c2cccc3ccccc23)cc1)c1ccc(C[P+](c2cccc3ccccc23)(c2cccc3ccccc23)c2cccc3ccccc23)cc1.[Br-].[Br-] | 180 | 12 | 92000 | 1.8 | 339 | 400 | 180 | 502 | 1 | 4900 | – | – | – | – | – | – | – | –
Cc1cccc([P+](Cc2ccc(Oc3ccc(C[P+](c4cccc(C)c4)(c4cccc(C)c4)c4cccc(C)c4)cc3)cc2)(c2cccc(C)c2)c2cccc(C)c2)c1.[Br-].[Br-] | 57 | 1.9 | 45400 | 0.7 | 43 | 488 | 88 | 792 | 1.5 | 942 | – | – | – | – | – | – | – | –
C[P+](C)(Cc1ccc(CCCc2ccc(C[P+](C)(C)c3ccccc3)cc2)cc1)c1ccccc1.[Br-].[Br-] | 1270 | 49 | > 300000 | 1.1 | 1370 | 1220 | 1090 | > 230 | 0.9 | 59500 | – | – | – | – | – | – | – | –
Cc1ccc([P+](Cc2ccc(CCc3ccc(C[P+](c4ccc(C)cc4)(c4ccc(C)cc4)c4ccc(C)cc4)cc3)cc2)(c2ccc(C)cc2)c2ccc(C)cc2)cc1.[Cl-].[Cl-] | – | – | – | 0.5 | – | – | – | – | 0.8 | – | 33.8 | 23300 | 30 | 50 | 404 | 1690 | 58 | 45
CCCCCCCC[P+](CCCCCCCC)(CCCCCCCC)Cc1ccc(C(=O)c2ccc(C[P+](CCCCCCCC)(CCCCCCCC)CCCCCCCC)cc2)cc1.[Br-].[Br-] | 42 | 5 | 27000 | 1.4 | 61 | 220 | 45 | 639 | 1.1 | 1000 | – | – | – | – | – | – | – | –
COc1ccccc1[P+](Cc1ccc(C(=O)c2ccc(C[P+](c3ccccc3)(c3ccccc3OC)c3ccccc3OC)cc2)cc1)(c1ccccc1)c1ccccc1OC.[Br-].[Br-] | 240 | 28 | 107000 | 1.3 | 320 | 230 | 190 | 438 | 0.8 | 6400 | – | – | – | – | – | – | – | –
CCCCCC[P+](CCCCCC)(CCCCCC)Cc1ccc(C(=O)c2ccccc2)cc1.[Br-] | 11 | 15 | 13400 | 0.7 | 8 | 103 | 22 | 1200 | 1.9 | 1610 | – | – | – | – | – | – | – | –
Cc1ccc(C[P+](c2ccccc2)(c2ccccc2)c2ccccc2)cc1.[Cl-] | 23 | 48 | > 300000 | 1 | 24 | 216 | 23 | > 12500 | 1 | 10400 | – | – | – | – | – | – | – | –
COc1ccccc1[P+](Cc1ccc(C(=O)c2ccccc2)cc1)(c1ccccc1OC)c1ccccc1OC.[Br-] | 210 | 10 | 63200 | 1.1 | 220 | 376 | 150 | 306 | 0.7 | 3970 | – | – | – | – | – | – | – | –
Cc1ccc([P+](CCc2ccc(CCc3ccc(CC[P+](c4ccc(C)cc4)(c4ccc(C)cc4)c4ccc(C)cc4)cc3)cc2)(c2ccc(C)cc2)c2ccc(C)cc2)cc1.[Cl-].[Cl-] | 125 | 40.3 | 12800 | 0.8 | 94 | 27 | 89 | 103 | 0.7 | 1090 | – | – | – | – | – | – | – | –
Cc1ccc([P+](Cc2ccc(C(=O)c3ccccc3)cc2)(c2ccc(C)cc2)c2ccc(C)cc2)cc1.[Br-] | 64 | 16.7 | 32500 | 0.2 | 12 | 81 | 11 | 505 | 0.2 | 1350 | – | – | – | – | – | – | – | –
O=C(c1ccc(C[P+](c2ccccc2)(C2CCCCC2)C2CCCCC2)cc1)c1ccc(C[P+](c2ccccc2)(C2CCCCC2)C2CCCCC2)cc1.[Br-].[Br-] | 240 | 72 | > 300000 | 1.1 | 260 | 320 | 290 | > 1270 | 1.2 | 22900 | – | – | – | – | – | – | – | –
Cc1ccc([P+](Cc2ccc(C(=O)c3ccc(C[P+](c4ccc(C)cc4)(c4ccc(C)cc4)c4ccc(C)cc4)cc3)cc2)(c2ccc(C)cc2)c2ccc(C)cc2)cc1.[Cl-].[Cl-] | – | – | – | 0.7 | – | – | – | – | 0.8 | – | 14.5 | 24000 | 65 | 84 | 254 | 1220 | 94 | 73
CC(C)[P+](Cc1ccc(Cc2ccc(C[P+](c3ccccc3)(c3ccccc3)C(C)C)cc2)cc1)(c1ccccc1)c1ccccc1.[Br-].[Br-] | 440 | 6.4 | > 300000 | 0.9 | 400 | 534 | 430 | > 680 | 1 | 3440 | – | – | – | – | – | – | – | –
Cc1ccc([P+](Cc2ccc(CCCc3ccc(C[P+](c4ccc(C)cc4)(c4ccc(C)cc4)c4ccc(C)cc4)cc3)cc2)(c2ccc(C)cc2)c2ccc(C)cc2)cc1.[Br-].[Br-] | – | 22 | – | 1.7 | 49 | 81 | 53 | – | 1.8 | 1800 | – | 25800 | – | – | 897 | – | 29 | –
